Assay results reported in ChEMBL document CHEMBL1128395, “Design and synthesis of novel inhibitors of HIV-1 reverse transcriptase” (J Med Chem, 1995).

These compounds were tested on MT4 (assay: Compound was evaluated for effective concentration required to achieve 50% protection of MT-4 cells against cytopathic effect of HIV-1). Settings: Homo sapiens.
Type: functional, cell-based

Question: Which EC50 does the source give for `Cc1c(O)nc(O)nc1Sc1ccccc1` here?
Answer: Its EC50 is > 250 µM.

The compounds below were run against Human immunodeficiency virus type 1 reverse transcriptase (Human immunodeficiency virus 1, UniProt Q72547) (assay: Inhibitory activity against HIV-1 Reverse transcriptase). Settings: not given.
Summary of the method: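 Cell-free HIV-1 reverse transcriptase inhibition assay, with TIBO and BI-RG-587 run as reference inhibitors. IC50 is the inhibitor concentration giving 50% enzyme inhibition, taken as the mean of at least two independent assays.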

Question: For `CCOCn1c2c(c(=O)[nH]c1=O)CNc1ccccc1S2`, which IC50 is on record?
Answer: Its IC50 is 50.2 µM.

Question: `O=c1[nH]c(=O)n(COCCO)c2c1C(c1ccccc1)Nc1ccccc1S2` (configuration not stated) was tested. Which IC50 did it give?
Answer: The IC50 was > 100 µM.

Question: Which IC50 does the source give for `CC(=O)OCCOCn1c2c(c(=O)[nH]c1=O)CNc1ccccc1S2` here?
Answer: The IC50 was 11.5 µM.

Question: With `O=c1[nH]c(=O)n(COCCO)c2c1C(c1ccc([N+](=O)[O-])cc1)Nc1ccccc1S2` (configuration not stated) as the compound, how does the IC50 read?
Answer: The IC50 was > 100 µM.

Question: `CC(=O)OCCOCn1c2c(c(=O)[nH]c1=O)C(c1ccccc1)Nc1ccccc1S2` (configuration not stated) was tested. Which IC50 did it give?
Answer: Its IC50 is > 100 µM.

Question: For `CC(=O)OCCOCn1c2c(c(=O)[nH]c1=O)CN(C)c1ccccc1S2`, which IC50 is on record?
Answer: Its IC50 is 14.7 µM.

Question: How did the IC50 turn out when `CC(=O)OCCOCn1c2c(c(=O)[nH]c1=O)C(=O)Nc1ccccc1S2` was run?
Answer: Its IC50 is > 100 µM.

Question: Which IC50 does the source give for `CC(=O)OCCOCn1c2c(c(=O)n(C)c1=O)CNc1ccccc1S2` here?
Answer: Its IC50 is > 100 µM.

Question: How did the IC50 turn out when `CCOCCOCn1c2c(c(=O)[nH]c1=O)CNc1ccccc1S2` was run?
Answer: Its IC50 is 0.64 µM.

Question: With `O=c1[nH]c(=O)n(COCCO)c2c1CNc1ccccc1S2` as the compound, how does the IC50 read?
Answer: Its IC50 is > 100 µM.

Question: With `O=c1[nH]c2c(c(=O)[nH]1)CNc1ccccc1S2` [PYRIMIDOBENZOTHIAZEPINE] as the compound, how does the IC50 read?
Answer: The IC50 was > 100 µM.
